From PubChem
Hits are enriched below; roughly 4.6% of the tested compounds scored in any of these assays.
HDAC3 inhib: inhibitors of human histone deacetylase 3; AID 2718; recombinant HDAC3, fluorogenic peptide/trypsin coupled, fluorescence; 320,000 compounds, 0.15% hits; inhibition, % at 8.3 µM; O15379; in the data active = inhibition above about 26%, passing the limit was not always enough
FAS TE block: inhibitors of human fatty acid synthase thioesterase domain; P49327; recombinant FAS-TE, OMFH fluorogenic substrate, fluorescence endpoint; inhibition, % at 15 µM; 360,000 compounds, 0.67% hits;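 active = compounds whose normalised, plate-corrected inhibition of enzyme fluorescence in the single-dose primary screen is 50% or more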;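 also: 0% = DMSO with enzyme and 100% = substrate without enzyme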
PfM18AAP inh: PfM18AAP enzyme inhibition. recombinant PfM18AAP, H-Glu-NHMec fluorogenic cleavage. inhibition, % at 7.35 µM. 290,000 compounds, 1.2% hits;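 active = inhibition above the campaign mean inhibition over all tested compounds plus 3 SD, cut at about 28% in these data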;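 also: 0% = plate median of test compound wells and 100% = 2 mM ZnCl2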
Rtt109 HAT inh: blocks Candida albicans Rtt109/Vps75 acetyltransferase activity | Q5AAJ8 | purified Rtt109/Vps75, ThioGlo CoA-SH fluorescence, 4 h | inhibition, % at 34.9 µM | 330,000 compounds, 0.16% hits;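 active = inhibition of at least 50% in every replicate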
ALR H2O2 inh: human ALR oxidase inhibition via reduced H2O2; P55789; purified ALR, DTT oxidation, H2O2 HRP-luminol luminescence; inhibition, % (concentration not given with the values); 290,000 compounds, 3.8% hits;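 active = mean replicate inhibition above about 79%, with every replicate also reaching it, limit read from the data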
Target sequence (P55789 whole entry, looked up): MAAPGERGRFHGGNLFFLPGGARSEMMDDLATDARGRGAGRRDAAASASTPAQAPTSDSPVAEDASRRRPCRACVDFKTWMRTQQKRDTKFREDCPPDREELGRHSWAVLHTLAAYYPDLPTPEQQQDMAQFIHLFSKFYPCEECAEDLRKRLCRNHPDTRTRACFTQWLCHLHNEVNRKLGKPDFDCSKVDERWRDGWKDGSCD
UCH37 inh: blocks the human deubiquitinase UCH37; Q9Y5K5; purified proteasome/UCH37, Ub-AMC cleavage fluorescence; 330,000 compounds, 0.33% hits; inhibition, % (no concentration beside the values);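 active = mean inhibition over replicate wells above about 20%, limit read from the data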;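 also: 0% = compound-free wells with enzyme and 100% = wells lacking proteasome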
Target sequence (Q9Y5K5 whole entry, looked up): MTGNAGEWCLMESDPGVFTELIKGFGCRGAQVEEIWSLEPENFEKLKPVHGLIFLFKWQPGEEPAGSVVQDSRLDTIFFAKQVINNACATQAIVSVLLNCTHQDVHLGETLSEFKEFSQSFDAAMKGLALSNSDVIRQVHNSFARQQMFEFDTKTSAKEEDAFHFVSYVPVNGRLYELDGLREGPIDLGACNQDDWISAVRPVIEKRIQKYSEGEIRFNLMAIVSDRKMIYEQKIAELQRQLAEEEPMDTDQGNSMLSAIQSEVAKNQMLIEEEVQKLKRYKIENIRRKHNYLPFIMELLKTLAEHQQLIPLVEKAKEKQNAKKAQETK
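Reagent: Ub-AMC substrate; assay system: Proteasome-associated human UCH37 deubiquitinase; controls: no-proteasome and no-compound wells; read-out: % inhibition of Ub-AMC cleavage fluorescence; timing: 30 min preincubation with enzyme, 25 min cleavage at room temperature; signal: AMC fluorescence from Ub-AMC cleavage, excitation 355 nm, emission 460 nm; buffer or medium: Tris-HCl pH 7.4 plus ovalbumin, ATP-MgCl2, DTT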
FAS-TE conf: FAS thioesterase (human) inhibition, confirmation; shares compounds with FAS TE block; recombinant FAS-TE, OMFH fluorogenic substrate, fluorescence; inhibition, % at 15 µM; 2,300 compounds, 45% hits; AID 624325;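 active = compounds inhibiting the enzyme by at least 50% at 15 µM in any one of the replicates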;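 also: 0% = enzyme with DMSO only and 100% = wells lacking enzyme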
* = called active by the depositor; ? = inconclusive; / = not tested or not shown.

SMILES | HDAC3 inhib | FAS TE block | PfM18AAP inh | Rtt109 HAT inh | ALR H2O2 inh | UCH37 inh | FAS-TE conf
CC(C)(C)OC(=O)NCCCC[C@H](NC(=O)c1nc[nH]c1C(=O)NCC(=O)OCc1ccccc1)C(=O)OC(C)(C)C | -1 | 90* | -11 | 21 | / | 2 | 96*
Cc1cccc(C)c1NC(=S)N=Nc1c(O)n(C)c2ccc(S(=O)(=O)N3CCOCC3)cc12 | 0 | 76* | 3 | -5 | 0 | 12 | 31
O=C(/C=C/c1cccc([N+](=O)[O-])c1)NCCSCc1cccc(Cl)c1 | -4 | 58* | -2 | 6 | 2 | 2 | 66*
COc1ccc(NN=C(C#N)C(=N)N2CCCCC2)cc1 | / | / | / | / | / | 11 | /
COc1ccc(C)cc1-n1c(-c2ccncc2)n[nH]c1=S | -1 | -7 | 18 | -6 | 14 | -2 | /
CC1(C)C([N+](=O)[O-])C(c2ccc(Cl)cc2)NC(c2ccc(Cl)cc2)C1[N+](=O)[O-] (stereo unspecified) | -3 | 66* | 4 | 2 | -3 | 1 | 37
Cc1ccccc1Cn1c(C)nc2ccc([N+](=O)[O-])cc2c1=O | -14 | 61* | -8 | 3 | -49 | 7 | 51*
O=C(Cc1cc(=O)[nH][nH]1)NN=C/C(Cl)=C/c1ccccc1 | / | / | / | / | / | 8 | /
Cn1c(=NC(=O)c2ccc(S(=O)(=O)N3CCCc4ccccc43)cc2)sc2cc(S(C)(=O)=O)ccc21 | 1 | 83* | -12 | 8 | -23 | -2 | 11
CC(C)OC(=O)[C@H]1[C@H](c2ccc(Cl)cc2)[C@@](C#N)(C(N)=O)[C@@H]2C=CC(C(N)=O)=CN21 | / | 59* | 6 | -7 | / | 3 | 59*
Cc1ccc2nc(SCC(=O)Nc3ccc4[nH]c(=O)[nH]c4c3)[nH]c2c1 | / | -6 | / | -27 | / | 2 | /
Cc1cc(C2=NNC(=NC3CC3)SC2)c(C)n1Cc1ccco1 | 0 | -52 | 12 | -5 | / | 7 | /
COc1ccc(C=NNC(=O)c2ccccc2F)cc1COc1ccc(F)cc1F | / | / | / | / | / | 0 | /
Cc1ccc(C(=O)NCCc2cccc(Cl)c2)cc1[N+](=O)[O-] | 1 | 52* | 4 | -4 | -3 | -1 | 32
CC(C)c1ccccc1-n1c(SCC(=O)N2CCc3ccccc3C2)nc2ccccc2c1=O | 9 | 60* | -9 | -5 | 1 | 5 | 23
CCOC(=O)c1c(C)[nH]c2cc(Br)c(O)cc12 | -2 | 0 | 6 | 13 | 11 | 6 | /
CCCNC(=O)c1nnsc1S(=O)(=O)c1ccc(Cl)cc1 | / | 53* | -357 | ? | / | 4 | 70*
COc1ccc(/C=C(/NC(=O)c2ccc([N+](=O)[O-])cc2)C(=O)NC(C)(C)C)cc1 | 7 | 70* | -1 | -7 | -6 | 5 | 55*
CCOC(=O)C1=C(CS(=O)(=O)c2ccc(C)cc2)NC(=O)NC1c1cc(OC)c(O)c(OC)c1 (stereo unspecified) | 4 | -1 | 7 | 4 | -25 | 4 | /
Cc1cc(C(=O)NN=Cc2ccc(-c3ccc([N+](=O)[O-])cc3Cl)o2)n[nH]1 | / | / | / | / | / | 13 | /
O=[N+]([O-])c1c(NCCCO)cc(Sc2ccc(Cl)cc2)c2nonc12 | 3 | 61* | -1 | 7 | 22 | 13 | 49*
COc1ccc(/C(C)=C2\SC(=S)N(CCC(=O)O)C2=O)cc1 | 4 | -6 | 12 | 21 | 49 | 16 | /
C[C@H](NC(=O)c1nc[nH]c1C(=O)N[C@@H](CCCCNC(=O)OC(C)(C)C)C(=O)OC(C)(C)C)C(=O)OCc1ccccc1 | ? | 87* | 2 | -2 | / | 0 | 74*
CCOC(=O)C1=C(c2ccccc2)N=c2sc(=Cc3ccco3)c(=O)n2C1c1cccs1 (stereo unspecified) | / | / | / | / | / | 6 | /
COc1ccc(OC)c(C2c3[nH]c4ccccc4c3C[C@H]3C(=O)N(CCCOC(C)C)CC(=O)N23)c1 (stereo partly specified) | 1 | 3 | 2 | 10 | / | 0 | /
SMILES | HDAC3 inhib | FAS TE block | PfM18AAP inh | Rtt109 HAT inh | ALR H2O2 inh | UCH37 inh | FAS-TE conf
O=C(Cn1nc(-c2ccco2)ccc1=O)Nc1ccc(Cl)c(Cl)c1 | -4 | 59* | -15 | -28 | / | -22 | 36*
Cc1ccc(S(=O)(=O)c2nnn3c2nc(N2CCN(c4ccccn4)CC2)c2ccccc23)cc1C | -2 | 53* | -1 | 4 | -1 | -62 | 0
CCCCc1nn2c(N)c(/C=C3\C=Nc4ccccc43)c(=O)nc2s1 | -4 | -14 | 1 | 1 | 38 | -29 | /
C=CCn1c(O)c(N=NC(=S)Nc2ccccc2F)c2cc(S(=O)(=O)N3CCOCC3)ccc21 | 5 | 59* | 6 | 13 | -10 | 7 | 16
O=C(CCCOc1ccc(Cl)cc1Cl)NN=Cc1ccccc1O | / | / | / | / | / | -1 | /
Cc1ccc(S(=O)(=O)N2CCN(C(=O)c3ccc(N4CCC(C)CC4)c([N+](=O)[O-])c3)CC2)cc1 | / | 54* | / | 2 | / | 4 | 14
Cc1ccccc1NCC(=O)NN=C/C=C/c1cccc([N+](=O)[O-])c1 | / | / | / | / | / | 3 | /
Cc1nc(N2CCN(S(=O)(=O)c3cccc4nonc34)CC2)c2c3c(sc2n1)CCCC3 | / | 54* | -6 | 2 | / | 3 | 7
COc1ccc(C(C)=NNS(C)(=O)=O)c(OC)c1 | / | / | / | / | / | -1 | /
CCCCOc1ccc(C(=O)NCC(=O)NCCOc2ccc(C)cc2)cc1 | -2 | -4 | / | -4 | -6 | 6 | /
CC(=O)c1ccc(N2CCN(CC(=O)N(CC(C)C)c3c(N)n(CC(C)C)c(=O)[nH]c3=O)CC2)cc1 | 1 | -5 | -1 | 5 | / | 3 | /
CC1CCc2c(C(=O)Oc3cccc(-n4cnnn4)c3)csc2C1 (stereo unspecified) | 14 | 85* | 6 | / | -4 | 3 | 56*
COc1ccc(Cl)cc1N(CC(=O)NN=Cc1ccc(OCC(N)=O)cc1)S(C)(=O)=O | / | / | / | / | / | 4 | /
O=C(NCc1ccccc1)C(=NO)c1ccccc1 | / | / | / | / | / | 4 | /
CCC(=O)N1CCc2cc(S(=O)(=O)CCC(=O)Nc3ccc(CC)cc3)ccc21 | 2 | 2 | -1 | -7 | -1 | 1 | /
